Source: EPA's CvTdb concentration-time database

How the values were obtained:
[1] = system: Rat; assay: concentration in plasma after dosing; conditions: dosed: 2,4-Dichlorophenoxyacetic acid, 2.0 mg/kg, iv, Male, Sprague-Dawley
[2] = system: Hamster; assay: concentration in plasma after dosing; conditions: dosed: 2,4-Dichlorophenoxyacetic acid, Male, Syrian Golden
Procedure, shortened: (§1)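 A PubMed search, classifier screening and manual review identified published in vivo toxicokinetic studies, which together with two structured collections supplied concentration-versus-time and amount-versus-time points. Points were mostly digitised from plot screenshots with WebPlotDigitizer, otherwise copied from tables. Dose, route, subject details and medium were hand-curated from each paper, and sampling and analytical methods are those of the sources, often unreported.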

[3] = system: Hamster; assay: concentration in plasma after dosing; conditions: dosed: 2,4-Dichlorophenoxyacetic acid, 40 mg/kg, oral, Male, Syrian Golden
Procedure, shortened: as §1

[4] = system: Hamster; assay: concentration in plasma after dosing; conditions: dosed: 2,4-Dichlorophenoxyacetic acid, 8.0 mg/kg, iv, Male, Syrian Golden
Procedure, shortened: as §1

[5] = system: Rat; assay: concentration in plasma after dosing; conditions: dosed: 2,4-Dichlorophenoxyacetic acid, 7.0 mg/kg, oral, Male, Sprague-Dawley
[6] = system: Mouse; assay: concentration in plasma after dosing; conditions: 10 min; dosed: 2-Hydroxy-4-methoxybenzophenone; 50 mg/kg; iv; Female; B6C3F1
[7] = system: Mouse; assay: concentration in plasma after dosing; conditions: 0.25 h; dosed: 2-Hydroxy-4-methoxybenzophenone; 500 mg/kg; oral; Female; B6C3F1
[8] = system: Mouse; assay: concentration in plasma after dosing; conditions: 3 h; dosed: 2-Hydroxy-4-methoxybenzophenone; 250 mg/kg; oral; Female; B6C3F1
[9] = system: Rat; assay: concentration in plasma after dosing; conditions: 1 h; dosed: Methyleugenol; 37 mg/kg; oral; Male; F344/N
[10] = system: Rat; assay: concentration in plasma after dosing; conditions: dosed: Methyleugenol, 37 mg/kg, iv, Male, F344
[11] = system: Rat; assay: concentration in liver after dosing; conditions: 6 h; dosed: Perfluorohexane-1-sulphonic acid – potassium salt; 16 mg/kg; oral; Female; F344
[12] = system: Rat; assay: concentration in liver after dosing; conditions: 192 h; dosed: Perfluorohexane-1-sulphonic acid – potassium salt; 16 mg/kg; oral; Female; Harlan Sprague Dawley
[13] = system: Rat; assay: concentration in plasma after dosing; conditions: 0.5 h; dosed: Primidone; 130 mg/kg; oral; Female; F344
[14] = system: Rat; assay: concentration in plasma after dosing; conditions: 12 h; dosed: Primidone; 80 mg/kg; oral; Female; F344
[15] = system: Rat; assay: concentration in plasma after dosing; conditions: 3 h; dosed: Primidone; 80 mg/kg; oral; Male; F344
[16] = system: Rat; assay: concentration in plasma after dosing; conditions: 0.25 h; dosed: Primidone; 30 mg/kg; oral; Female; F344
[17] = system: Rat; assay: concentration in plasma after dosing; conditions: 3 h; dosed: Primidone; 80 mg/kg; oral; Female; F344
[18] = system: Rat; assay: concentration in plasma after dosing; conditions: 3 h; dosed: Primidone; 30 mg/kg; oral; Male; F344
[19] = system: Rat; assay: concentration in plasma after dosing; conditions: 18 h; dosed: Primidone; 80 mg/kg; oral; Female; F344
[20] = system: Rat; assay: concentration in plasma after dosing; conditions: dosed: Pyridine, 5 mg/kg, iv, Male, F344
[21] = system: Rat; assay: concentration in plasma after dosing; conditions: 2 h; dosed: Pyridine; 5 mg/kg; oral; Male; F344
[22] = system: Rat; assay: concentration in plasma after dosing; conditions: 5 min; dosed: Pyridine; 10 mg/kg; iv; Male; F344
[23] = system: Rat; assay: concentration in plasma after dosing; conditions: 6 h; dosed: alpha-Thujone; 25 mg/kg; oral; Male; Harlan Sprague Dawley
[24] = system: Rat; assay: concentration in brain after dosing; conditions: 6 h; dosed: alpha-Thujone; 25 mg/kg; oral; Male; Harlan Sprague Dawley
[25] = system: Rat; assay: concentration in plasma after dosing; conditions: 1.5 h; dosed: alpha-Thujone; 25 mg/kg; oral; Male; Harlan Sprague Dawley
[26] = system: Rat; assay: concentration in brain after dosing; conditions: 5 min; dosed: alpha-Thujone; 25 mg/kg; oral; Male; Harlan Sprague Dawley
[27] = system: Rat; assay: concentration in plasma after dosing; conditions: 0.5 h; dosed: alpha-Thujone; 50 mg/kg; oral; Female; Harlan Sprague Dawley

## O=C(O)COc1ccc(Cl)cc1Cl [2,4-Dichlorophenoxyacetic acid]
[1]; 2.5 min
  concentration in plasma: 28.5 µg/mL
[1]; 10 min
  concentration in plasma: 10.4 µg/mL
[1]; 0.25 h
  concentration in plasma: 14.1 µg/mL
[1]; 0.5 h
  concentration in plasma: 9.55 µg/mL
[1]; 0.75 h
  concentration in plasma: 5.75 µg/mL
[1]; 2 h
  concentration in plasma: 2.07 µg/mL
[1]; 3 h
  concentration in plasma: 0.419 µg/mL
[1]; 3.5 h
  concentration in plasma: 0.41 µg/mL
[2]; 2.5 min, 2.0 mg/kg, oral
  concentration in plasma: 0.217 µg/mL
[2]; 2.5 min, 8.0 mg/kg, iv
  concentration in plasma: 127 µg/mL
[2]; 5 min, 2.0 mg/kg, oral
  concentration in plasma: 0.453 µg/mL
[2]; 5 min, 8.0 mg/kg, iv
  concentration in plasma: 77.1 µg/mL
[2]; 5 min, 8.0 mg/kg, oral
  concentration in plasma: 19.5 µg/mL
[2]; 5 min, 40 mg/kg, oral
  concentration in plasma: 81.6 µg/mL
[2]; 10 min, 2.0 mg/kg, oral
  concentration in plasma: 2.08 µg/mL
[2]; 10 min, 8.0 mg/kg, iv
  concentration in plasma: 42.4 µg/mL
[2]; 0.25 h, 2.0 mg/kg, oral
  concentration in plasma: 7.56 µg/mL
[2]; 0.25 h, 8.0 mg/kg, iv
  concentration in plasma: 21.3 µg/mL
[2]; 0.25 h, 8.0 mg/kg, oral
  concentration in plasma: 16.5 µg/mL
[2]; 0.25 h, 40 mg/kg, oral
  concentration in plasma: 68.5 µg/mL
[2]; 20 min, 8.0 mg/kg, iv
  concentration in plasma: 20.7 µg/mL
[2]; 0.5 h, 8.0 mg/kg, oral
  concentration in plasma: 3.99 µg/mL
[2]; 0.5 h, 40 mg/kg, oral
  concentration in plasma: 84.2 µg/mL
[2]; 40 min, 8.0 mg/kg, iv
  concentration in plasma: 3.98 µg/mL
[2]; 1 h, 8.0 mg/kg, iv
  concentration in plasma: 1.05 µg/mL
[2]; 1 h, 8.0 mg/kg, oral
  concentration in plasma: 5.86 µg/mL
[2]; 1 h, 40 mg/kg, oral
  concentration in plasma: 19.1 µg/mL
[2]; 1.5 h, 8.0 mg/kg, iv
  concentration in plasma: 0.915 µg/mL
[2]; 1.5 h, 8.0 mg/kg, oral
  concentration in plasma: 1.08 µg/mL
[2]; 1.5 h, 40 mg/kg, oral
  concentration in plasma: 29.6 µg/mL
[2]; 2 h, 8.0 mg/kg, iv
  concentration in plasma: 0.186 µg/mL
[2]; 2 h, 8.0 mg/kg, oral
  concentration in plasma: 1.12 µg/mL
[2]; 2 h, 40 mg/kg, oral
  concentration in plasma: 25.4 µg/mL
[2]; 2.5 h, 2.0 mg/kg, oral
  concentration in plasma: 1.93 µg/mL
[2]; 4 h, 8.0 mg/kg, oral
  concentration in plasma: 0.82 µg/mL
[2]; 4 h, 40 mg/kg, oral
  concentration in plasma: 2.83 µg/mL
[2]; 6 h, 8.0 mg/kg, oral
  concentration in plasma: 1.35 µg/mL
[2]; 6 h, 40 mg/kg, oral
  concentration in plasma: 2.7 µg/mL
[3]; 5 min
  concentration in plasma: 102 µg/mL
[3]; 0.25 h
  concentration in plasma: 70.5 µg/mL
[3]; 0.5 h
  concentration in plasma: 36.8 µg/mL
[3]; 1 h
  concentration in plasma: 80.1 µg/mL
[3]; 1.5 h
  concentration in plasma: 14 µg/mL
[3]; 2 h
  concentration in plasma: 20.5 µg/mL
[3]; 4 h
  concentration in plasma: 2.58 µg/mL
[4]; 0.25 h
  concentration in plasma: 13.5 µg/mL
[4]; 0.5 h
  concentration in plasma: 7.69 µg/mL
[5]; 2.5 min
  concentration in plasma: 4.36 µg/mL
[5]; 10 min
  concentration in plasma: 8.48 µg/mL
[5]; 0.25 h
  concentration in plasma: 9.53 µg/mL
[5]; 0.5 h
  concentration in plasma: 10.1 µg/mL
[5]; 2 h
  concentration in plasma: 13.9 µg/mL
[5]; 3 h
  concentration in plasma: 2.02 µg/mL
[5]; 4 h
  concentration in plasma: 2.03 µg/mL
[5]; 5 h
  concentration in plasma: 3.73 µg/mL
[5]; 6 h
  concentration in plasma: 0.776 µg/mL

## O=C(c1ccccc1)c1ccc(O)cc1O [2,4-Dihydroxybenzophenone]
[6]
  concentration in plasma: 1.61 µg/mL
[7]
  concentration in plasma: 5.48 µg/mL
[8]
  concentration in plasma: 0.133 µg/mL

## C=CCc1ccc(OC)c(OC)c1 [Methyleugenol]
[9]
  concentration in plasma: 0.0634 µg/mL
[10]; 0.5 h
  concentration in plasma: 4.01 µg/mL
[10]; 0.75 h
  concentration in plasma: 2 µg/mL

## O=S(=O)([O-])C(F)(F)C(F)(F)C(F)(F)C(F)(F)C(F)(F)C(F)(F)F.[K+] [Perfluorohexane-1-sulphonic acid – potassium salt]
[11]
  concentration in liver: 80400 ng/g
[12]
  concentration in liver: 1660 ng/g

## CCC1(c2ccccc2)C(=O)NCNC1=O [Primidone]
[13]
  concentration in plasma: 24 µg/mL
[14]
  concentration in plasma: 15.8 µg/mL
[15]
  concentration in plasma: 37.2 µg/mL
[16]
  concentration in plasma: 15.1 µg/mL
[17]
  concentration in plasma: 59.3 µg/mL
[18]
  concentration in plasma: 7.7 µg/mL
[19]
  concentration in plasma: 1.6 µg/mL

## c1ccncc1 [Pyridine]
[20]; 0.25 h
  concentration in plasma: 3.67 µg/mL
[20]; 6 h
  concentration in plasma: 1.39 µg/mL
[21]
  concentration in plasma: 2.71 µg/mL
[22]
  concentration in plasma: 2.51 µg/mL

## CC(C)[C@]12CC(=O)[C@H](C)[C@H]1C2 [alpha-Thujone]
[23]
  concentration in plasma: 267 ng/mL
[24]
  concentration in brain: 28.2 ng/g
[25]
  concentration in plasma: 95.4 ng/mL
[26]
  concentration in brain: 589 ng/g
[27]
  concentration in plasma: 5000 ng/mL
